Measurements from PMC3163154 (Molecular pharmaceutics, 2011).

Columns and labels:
DU145 cells = assay: Cytotoxicity assay; format: cell-based; conditions: read-out: IC50 in DU145 cells; DU145 (PTEN-wild), 72 hours, MTT assay
Procedure, shortened: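 DU145 cells were seeded at 3×10³ cells/well, a lower density than LNCaP owing to fast growth. After 24 h, test compound was added and cells were incubated 72 h at 37°C. Relative cell number was measured by MTT. IC50 was obtained by fitting a concentration-response curve.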

PI3Kβ = conditions: selectivity; cited from earlier work
LNCaP cells [1] = assay: Cytotoxicity assay; format: cell-based; conditions: read-out: IC50 in LNCaP cells; LNCaP (PTEN-null), 72 hours, MTT assay
LNCaP cells [2] = assay: Cellular uptake study; format: cell-based; conditions: 0.5 μM, 1 hour incubation
[3] = test system: androgen response element (ARE-LUC) reporter in LNCaP cells; assay: Androgen induced gene expression assay; format: cell-based; conditions: R1881 1.0 nM, 24 hours, compared with TGX-221
Procedure, shortened: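 LNCaP cells in 6-well plates were transfected the next day with 1.0 μg ARE-LUC plasmid using Lipofectamine. After 24 h, medium was changed to RPMI-1640 with 2% FBS and 1.0 nM R1881, test compound was added, and cells were incubated 24 h. Cells were PBS-washed and lysed, and luciferase activity was normalised to BCA total protein. Mean ± SD, n=3.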

LNCaP cells [4] = assay: Androgen induced proliferation assay; format: cell-based; conditions: R1881-containing serum-free medium, 3 days, compared with TGX-221
Procedure, shortened: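 LNCaP cells were seeded 12 h before assay. Medium was switched to serum-free medium containing 1 nM R1881 (synthetic androgen), then test compound was added. After 72 h incubation, proliferation was read by Alamar Blue assay. Mean ± SD, n=3.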

LNCaP cells [5] = assay: In vitro competitive receptor binding assay; format: cell-based; conditions: pre-incubation with Ac-KCCYSL 1 hour, then KCC-TGX 30 minutes
Procedure, shortened: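 LNCaP cells were plated at 2×10⁴ cells/well for 12 h and PBS-washed. They were pre-incubated 1 h at 37°C with the HER2-targeting peptide at the indicated concentrations, then exposed to test conjugate for 30 min. Cells were washed, freeze-thaw lysed, NaOH-hydrolysed 1 h to release parent drug, and extracted with ethyl acetate using an internal standard. Drug was quantified by LC-MS/MS and normalised to BCA protein. n=3.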

LNCaP cells [6] = assay: Immunostaining of LNCaP cells with biotinylated peptides; format: binding
Procedure, shortened: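 LNCaP cells were fixed in ice-cold acetone/methanol (1/1) for 10 min and blocked with 1% BSA for 1 h. Biotinylated peptide was applied for 1 h in TBST (0.1% Tween-20, 0.1 M Tris-Cl, pH 7.4). After washing, streptavidin-FITC was added for 20 min and nuclei were counterstained. Cells were imaged by fluorescence microscopy at 200x.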

Cc1cc(C(C)Nc2ccccc2)c2nc(N3CCOCC3)cc(=O)n2c1 (stereo not shown) [TGX-221]
IC50 (DU145 cells): > 100 µM | inhibition effect on PI3Kβ over PI3Kα (PI3Kβ): about 1000 fold | inhibition effect on PI3Kβ over PI3Kγ (PI3Kβ): about 1000 fold | inhibition effect on PI3Kβ over PI3Kδ (PI3Kβ): ~20 fold | IC50 (LNCaP cells [1]): 1.07 µM

Cc1cc(C(C)N(CCO)c2ccccc2)c2nc(N3CCOCC3)cc(=O)n2c1 (stereo not shown) [TGX-D1]
cellular uptake in LNCaP cells (LNCaP cells [2]): low uptake | IC50 (DU145 cells): > 100 µM | inhibition of androgen-induced gene expression [3]: comparable effects | IC50 (LNCaP cells [1]): 2.67 µM | inhibition of androgen-induced cell proliferation (LNCaP cells [4]): comparable effects

Ac-KCCYSL
uptake by LNCaP cells after pre-incubation with the HER2-specific ligand (LNCaP cells [5]): significantly inhibited

DPRATPGSK
fluorescence on LNCaP cells (streptavidin-FITC staining) (LNCaP cells [6]; control peptide, concentration increased to 100 μM (data not shown)): No significant fluorescence

KCCYSL
binding on LNCaP cells (streptavidin-FITC staining) (LNCaP cells [6]; C-terminus biotinylated peptide, 10 μM): high-affinity binding
